{"source": "ChEMBL document CHEMBL1147450", "about": "“N2-benzyl-N1-(1-(1-naphthyl)ethyl)-3-phenylpropane-1,2-diamines and conformationally restrained indole analogues: development of calindol as a new calcimimetic acting at the calcium sensing receptor” (Bioorg Med Chem Lett, 2004)"}
{"biological_target": "T1, Extracellular calcium-sensing receptor (Homo sapiens, UniProt P41180)", "T1 sequence (P41180 whole entry)": "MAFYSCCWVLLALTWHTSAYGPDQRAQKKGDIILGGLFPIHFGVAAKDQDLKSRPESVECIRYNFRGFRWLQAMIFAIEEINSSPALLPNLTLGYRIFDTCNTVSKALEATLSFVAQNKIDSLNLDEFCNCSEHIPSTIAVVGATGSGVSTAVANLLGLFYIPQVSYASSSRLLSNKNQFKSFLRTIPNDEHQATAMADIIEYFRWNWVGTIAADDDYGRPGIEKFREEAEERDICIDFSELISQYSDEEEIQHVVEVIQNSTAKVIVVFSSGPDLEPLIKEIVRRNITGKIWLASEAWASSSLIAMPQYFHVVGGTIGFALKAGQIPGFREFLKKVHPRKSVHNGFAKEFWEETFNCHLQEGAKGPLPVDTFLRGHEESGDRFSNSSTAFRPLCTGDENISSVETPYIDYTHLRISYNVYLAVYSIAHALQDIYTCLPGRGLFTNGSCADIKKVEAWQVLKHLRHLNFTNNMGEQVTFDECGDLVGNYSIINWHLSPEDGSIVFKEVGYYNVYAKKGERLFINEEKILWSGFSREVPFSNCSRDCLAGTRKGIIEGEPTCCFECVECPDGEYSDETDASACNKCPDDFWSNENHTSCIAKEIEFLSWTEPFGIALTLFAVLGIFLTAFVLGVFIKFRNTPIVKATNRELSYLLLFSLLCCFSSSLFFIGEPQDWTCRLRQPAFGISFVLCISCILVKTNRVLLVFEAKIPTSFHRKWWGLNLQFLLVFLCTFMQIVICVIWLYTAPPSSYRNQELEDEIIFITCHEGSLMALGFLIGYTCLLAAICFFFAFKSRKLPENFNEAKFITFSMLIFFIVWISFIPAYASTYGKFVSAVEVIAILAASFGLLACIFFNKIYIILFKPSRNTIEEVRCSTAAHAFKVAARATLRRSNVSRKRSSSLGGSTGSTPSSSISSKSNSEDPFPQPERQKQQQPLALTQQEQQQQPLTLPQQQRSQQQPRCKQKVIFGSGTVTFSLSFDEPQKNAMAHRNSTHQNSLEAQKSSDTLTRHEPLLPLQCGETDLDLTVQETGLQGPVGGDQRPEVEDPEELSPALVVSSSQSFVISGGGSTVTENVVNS", "test": "Ability to stimulate [3H]inositol phosphates accumulation in HEK293 cells expressing the human calcium sensing receptor (CaSR) at 2 mM [Ca2+]", "format": "functional, cell-based", "method_in_brief": "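HEK293 cells transiently expressing human CaSR, prelabelled with myo-[3H]inositol. Increasing drug concentrations were applied in the presence of 2 mM extracellular Ca2+. [3H]IP accumulation is expressed as % of the 10 mM Ca2+ response, and EC50 and maximal stimulation come from the dose-response curve. Three to five independent experiments in triplicate.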", "units": {"EC50": "nM"}}
{"smiles": "C[C@@H](NCc1cc2ccccc2[nH]1)c1cccc2ccccc12", "EC50": 310}
{"biological_target": "T2, Extracellular calcium-sensing receptor (Rattus norvegicus) (UniProt P48442)", "T2 sequence (whole entry)": "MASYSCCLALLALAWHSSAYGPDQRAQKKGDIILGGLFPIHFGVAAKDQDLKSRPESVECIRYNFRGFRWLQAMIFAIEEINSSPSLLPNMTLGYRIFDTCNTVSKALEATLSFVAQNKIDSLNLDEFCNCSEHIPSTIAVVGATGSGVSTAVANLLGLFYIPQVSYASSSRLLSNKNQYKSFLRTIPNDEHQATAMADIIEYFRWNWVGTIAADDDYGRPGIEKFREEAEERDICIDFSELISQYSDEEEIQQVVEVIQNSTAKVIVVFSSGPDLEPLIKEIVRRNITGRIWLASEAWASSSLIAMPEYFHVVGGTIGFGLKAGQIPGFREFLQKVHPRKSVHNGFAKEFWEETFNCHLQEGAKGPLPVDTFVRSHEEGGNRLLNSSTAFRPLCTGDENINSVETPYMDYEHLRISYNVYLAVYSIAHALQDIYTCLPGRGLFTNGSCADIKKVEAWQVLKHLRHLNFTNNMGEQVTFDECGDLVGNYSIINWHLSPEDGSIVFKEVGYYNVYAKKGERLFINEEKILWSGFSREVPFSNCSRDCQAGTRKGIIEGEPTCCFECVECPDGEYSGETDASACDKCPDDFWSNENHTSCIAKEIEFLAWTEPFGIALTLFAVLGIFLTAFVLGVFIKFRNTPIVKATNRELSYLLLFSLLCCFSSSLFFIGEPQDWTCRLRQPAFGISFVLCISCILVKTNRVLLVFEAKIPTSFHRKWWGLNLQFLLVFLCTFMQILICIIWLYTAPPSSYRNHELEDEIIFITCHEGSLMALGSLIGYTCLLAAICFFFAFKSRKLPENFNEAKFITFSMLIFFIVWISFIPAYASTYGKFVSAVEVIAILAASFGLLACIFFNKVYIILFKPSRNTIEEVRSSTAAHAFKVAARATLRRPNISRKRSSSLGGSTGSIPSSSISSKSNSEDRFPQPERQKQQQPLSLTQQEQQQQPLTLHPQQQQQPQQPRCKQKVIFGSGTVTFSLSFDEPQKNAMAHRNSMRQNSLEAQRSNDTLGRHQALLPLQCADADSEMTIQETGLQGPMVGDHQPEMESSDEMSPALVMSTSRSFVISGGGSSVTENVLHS", "test": "Maximal stimulation of [3H]-inositol phosphates production in CHO cells expressing rat Calcium sensing receptor (CaSR) at 10 mM [Ca2+]", "format": "functional, cell-based", "method_in_brief": "(§1)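 CHO cells stably transfected with rat brain CaSR, grown in basal Ham's F-12 (0.3 mM Ca2+, 0.6 mM Mg2+), prelabelled overnight with 0.5 µCi/mL myo-[3H]inositol. Drugs were made as 10 mM ethanol stocks, diluted in basal medium, and incubated at 37 °C with 2 mM extracellular Ca2+. Read-out is [3H]IP accumulation as % of the 10 mM Ca2+ maximal response. Two to five independent experiments in triplicate, mean ± SEM.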", "units": {"Accumulation": "%"}}
{"smiles": "CC(NCC(Cc1ccccc1)NCc1ccc(F)cc1)c1cccc2ccccc12", "note": "(centres undefined)", "Accumulation": 95}
{"smiles": "CC(NCc1cc2ccccc2[nH]1)c1cccc2ccccc12", "note": "(racemic)", "Accumulation": 103}
{"smiles": "CC(NCC(Cc1ccccc1)NCc1ccccc1Cl)c1cccc2ccccc12", "note": "(centres undefined)", "Accumulation": 98}
{"smiles": "COc1ccc(CNC(CNC(C)c2cccc3ccccc23)Cc2ccccc2)cc1", "note": "(centres undefined)", "Accumulation": 80}
{"smiles": "COc1ccc(CNC(CNC(C)c2cccc3ccccc23)Cc2ccccc2)cc1OC", "note": "(centres undefined)", "Accumulation": 74}
{"smiles": "CC(NCC(Cc1ccccc1)NCc1cccc(Cl)c1)c1cccc2ccccc12", "note": "(centres undefined)", "Accumulation": 78}
{"smiles": "C[C@@H](NCc1cc2ccccc2[nH]1)c1cccc2ccccc12", "Accumulation": 117}
{"smiles": "CC(NCC(Cc1ccccc1)NCc1ccccc1)c1cccc2ccccc12", "note": "(centres undefined)", "Accumulation": 80}
{"smiles": "CC(NCc1cc2cc(F)ccc2[nH]1)c1cccc2ccccc12", "note": "(centres undefined)", "Accumulation": 87}
{"smiles": "COc1ccc(S(=O)(=O)n2c(CNC(C)c3cccc4ccccc34)cc3ccccc32)cc1OC", "note": "(centres undefined)", "Accumulation": 54}
{"smiles": "COc1cc2cc(CNC(C)c3cccc4ccccc34)[nH]c2cc1OC", "note": "(centres undefined)", "Accumulation": 34}
{"smiles": "COc1ccc2[nH]c(CNC(C)c3cccc4ccccc34)cc2c1", "note": "(centres undefined)", "Accumulation": 55}
{"smiles": "CC(NCc1cc2ccccc2n1C)c1cccc2ccccc12", "note": "(centres undefined)", "Accumulation": 79}
{"smiles": "C[C@H](NCc1cc2ccccc2[nH]1)c1cccc2ccccc12", "Accumulation": 32}
{"smiles": "CC(NC(=O)c1cc2ccccc2[nH]1)c1cccc2ccccc12", "note": "(centres undefined)", "Accumulation": 2}
{"smiles": "CC(NCc1cc2cc(Cl)ccc2[nH]1)c1cccc2ccccc12", "note": "(centres undefined)", "Accumulation": 60}
{"biological_target": "T3, Extracellular calcium-sensing receptor (Rattus norvegicus, UniProt P48442)", "T3 sequence (P48442 whole entry)": "T2 sequence (whole entry)", "test": "Ability to stimulate [3H]inositol phosphates accumulation in CHO cells expressing rat Calcium sensing receptor (CaSR) at 2 mM [Ca2+]", "format": "functional, cell-based", "method_in_brief": "as §1", "units": {"EC50": "nM"}}
{"smiles": "CC(NCc1cc2ccccc2[nH]1)c1cccc2ccccc12", "note": "(racemic)", "EC50": 1300}
{"smiles": "C[C@@H](NCc1cc2ccccc2[nH]1)c1cccc2ccccc12", "EC50": 1000}
